Measurements published in ChEMBL document CHEMBL4052804, “Design and synthesis of piperazine acetate podophyllotoxin ester derivatives targeting tubulin depolymerization as new anticancer agents” (Bioorg Med Chem Lett, 2017).

Legend:
MCF7 [1] = assay: Induction of apoptosis in human MCF7 cells assessed as early apoptotic cells at 4 uM after 24 hrs by Annexin-V-FITC/propidium iodide staining based flow cytometric method (reference value: 2.36 to 2.86%); assay type: functional
MCF7 [2] = assay: Cytotoxicity against human MCF7 cells after 24 hrs by MTT assay; assay type: functional, cell-based; details: MCF7, 24 h
In short: (§1)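 In vitro antiproliferative screen by MTT assay against human MCF-7 breast, HeLa cervical, A549 lung adenocarcinoma and HepG-2 hepatoma cells. Output is the IC50.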

MCF7 [3] = assay: Cell cycle arrest in human MCF7 cells assessed as accumulation at G1 phase at 0.6 uM after 16 hrs by propidium iodide staining based flow cytometric method (reference value: 60.19 to 60.87%); assay type: functional
MCF7 [4] = assay: Cell cycle arrest in human MCF7 cells assessed as accumulation at S phase at 0.6 uM after 16 hrs by propidium iodide staining based flow cytometric method (reference value: 29.55 to 32.22%); assay type: functional
MCF7 [5] = assay: Induction of apoptosis in human MCF7 cells assessed as early apoptotic cells at 2 uM after 24 hrs by Annexin-V-FITC/propidium iodide staining based flow cytometric method (reference value: 2.36 to 2.86%); assay type: functional
MCF7 [6] = assay: Induction of apoptosis in human MCF7 cells assessed as late apoptotic cells at 4 uM after 24 hrs by Annexin-V-FITC/propidium iodide staining based flow cytometric method (reference value: 2 to 3.7%); assay type: functional
MCF7 [7] = assay: Induction of apoptosis in human MCF7 cells assessed as early apoptotic cells at 12 uM after 24 hrs by Annexin-V-FITC/propidium iodide staining based flow cytometric method (reference value: 2.36 to 2.86%); assay type: functional
MCF7 [8] = assay: Induction of apoptosis in human MCF7 cells assessed as necrotic cells at 4 uM after 24 hrs by Annexin-V-FITC/propidium iodide staining based flow cytometric method (reference value: 2.35 to 2.49%); assay type: functional
MCF7 [9] = assay: Cell cycle arrest in human MCF7 cells assessed as accumulation at G1 phase at 0.6 uM after 4 hrs by propidium iodide staining based flow cytometric method (reference value: 60.19 to 60.87%); assay type: functional
MCF7 [10] = assay: Induction of apoptosis in human MCF7 cells assessed as early apoptotic cells at 8 uM after 24 hrs by Annexin-V-FITC/propidium iodide staining based flow cytometric method (reference value: 2.36 to 2.86%); assay type: functional
MCF7 [11] = assay: Cell cycle arrest in human MCF7 cells assessed as accumulation at S phase at 0.6 uM after 12 hrs by propidium iodide staining based flow cytometric method (reference value: 27.63 to 32.34%); assay type: functional
MCF7 [12] = assay: Cell cycle arrest in human MCF7 cells assessed as accumulation at G2/M phase at 0.6 uM after 16 hrs by propidium iodide staining based flow cytometric method (reference value: 7.59 to 9.58%); assay type: functional
MCF7 [13] = assay: Cell cycle arrest in human MCF7 cells assessed as accumulation at G1 phase at 0.9 uM after 12 hrs by propidium iodide staining based flow cytometric method (reference value: 58.69 to 62.23%); assay type: functional
MCF7 [14] = assay: Induction of apoptosis in human MCF7 cells assessed as late apoptotic cells at 12 uM after 24 hrs by Annexin-V-FITC/propidium iodide staining based flow cytometric method (reference value: 2 to 3.7%); assay type: functional
MCF7 [15] = assay: Cell cycle arrest in human MCF7 cells assessed as accumulation at G2/M phase at 0.6 uM after 12 hrs by propidium iodide staining based flow cytometric method (reference value: 5.43 to 13.68%); assay type: functional
MCF7 [16] = assay: Induction of apoptosis in human MCF7 cells assessed as necrotic cells at 8 uM after 24 hrs by Annexin-V-FITC/propidium iodide staining based flow cytometric method (reference value: 2.35 to 2.49%); assay type: functional
MCF7 [17] = assay: Induction of apoptosis in human MCF7 cells assessed as viable cells at 4 uM after 24 hrs by Annexin-V-FITC/propidium iodide staining based flow cytometric method (reference value: 91.6 to 92.7%); assay type: functional; details: MCF7, 24 h, read-out: Activity
MCF7 [18] = assay: Cell cycle arrest in human MCF7 cells assessed as accumulation at G1 phase at 0.3 uM after 12 hrs by propidium iodide staining based flow cytometric method (reference value: 58.69 to 62.23%); assay type: functional
HepG2 = assay: Cytotoxicity against human HepG2 cells after 24 hrs by MTT assay; assay type: functional, cell-based; details: HepG2, 24 h; in short: as §1
MCF7 [19] = assay: Induction of apoptosis in human MCF7 cells assessed as viable cells at 2 uM after 24 hrs by Annexin-V-FITC/propidium iodide staining based flow cytometric method (reference value: 91.6 to 92.7%); assay type: functional; details: MCF7, 24 h, read-out: Activity
MCF7 [20] = assay: Induction of apoptosis in human MCF7 cells assessed as necrotic cells at 2 uM after 24 hrs by Annexin-V-FITC/propidium iodide staining based flow cytometric method (reference value: 2.35 to 2.49%); assay type: functional
MCF7 [21] = assay: Cell cycle arrest in human MCF7 cells assessed as accumulation at S phase at 0.3 uM after 12 hrs by propidium iodide staining based flow cytometric method (reference value: 27.63 to 32.34%); assay type: functional
MCF7 [22] = assay: Cell cycle arrest in human MCF7 cells assessed as accumulation at G2/M phase at 0.3 uM after 12 hrs by propidium iodide staining based flow cytometric method (reference value: 5.43 to 13.68%); assay type: functional
MCF7 [23] = assay: Cell cycle arrest in human MCF7 cells assessed as accumulation at G1 phase at 0.6 uM after 12 hrs by propidium iodide staining based flow cytometric method (reference value: 58.69 to 62.23%); assay type: functional
MCF7 [24] = assay: Induction of apoptosis in human MCF7 cells assessed as necrotic cells at 12 uM after 24 hrs by Annexin-V-FITC/propidium iodide staining based flow cytometric method (reference value: 2.35 to 2.49%); assay type: functional
MCF7 [25] = assay: Cell cycle arrest in human MCF7 cells assessed as accumulation at G2/M phase at 0.6 uM after 4 hrs by propidium iodide staining based flow cytometric method (reference value: 7.59 to 9.58%); assay type: functional
MCF7 [26] = assay: Cell cycle arrest in human MCF7 cells assessed as accumulation at S phase at 0.6 uM after 4 hrs by propidium iodide staining based flow cytometric method (reference value: 29.55 to 32.22%); assay type: functional
MCF7 [27] = assay: Cell cycle arrest in human MCF7 cells assessed as accumulation at S phase at 0.6 uM after 8 hrs by propidium iodide staining based flow cytometric method (reference value: 29.55 to 32.22%); assay type: functional
MCF7 [28] = assay: Induction of apoptosis in human MCF7 cells assessed as late apoptotic cells at 2 uM after 24 hrs by Annexin-V-FITC/propidium iodide staining based flow cytometric method (reference value: 2 to 3.7%); assay type: functional
MCF7 [29] = assay: Cell cycle arrest in human MCF7 cells assessed as accumulation at S phase at 0.9 uM after 12 hrs by propidium iodide staining based flow cytometric method (reference value: 27.63 to 32.34%); assay type: functional
MCF7 [30] = assay: Induction of apoptosis in human MCF7 cells assessed as viable cells at 12 uM after 24 hrs by Annexin-V-FITC/propidium iodide staining based flow cytometric method (reference value: 91.6 to 92.7%); assay type: functional; details: MCF7, 24 h, read-out: Activity
MCF7 [31] = assay: Induction of apoptosis in human MCF7 cells assessed as late apoptotic cells at 8 uM after 24 hrs by Annexin-V-FITC/propidium iodide staining based flow cytometric method (reference value: 2 to 3.7%); assay type: functional
MCF7 [32] = assay: Cell cycle arrest in human MCF7 cells assessed as accumulation at G2/M phase at 0.6 uM after 8 hrs by propidium iodide staining based flow cytometric method (reference value: 7.59 to 9.58%); assay type: functional
MCF7 [33] = assay: Cell cycle arrest in human MCF7 cells assessed as accumulation at G1 phase at 0.6 uM after 8 hrs by propidium iodide staining based flow cytometric method (reference value: 60.19 to 60.87%); assay type: functional
MCF7 [34] = assay: Cell cycle arrest in human MCF7 cells assessed as accumulation at G2/M phase at 0.9 uM after 12 hrs by propidium iodide staining based flow cytometric method (reference value: 5.43 to 13.68%); assay type: functional
L02 = assay: Cytotoxicity against human L02 cells after 24 hrs by MTT assay; assay type: cell-based; details: L02, 24 h
In short: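 Normal human liver L02 cells were tested at multiple concentrations in an MTT assay. Output is the median cytotoxic concentration (CC50).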

MCF7 [35] = assay: Induction of apoptosis in human MCF7 cells assessed as viable cells at 8 uM after 24 hrs by Annexin-V-FITC/propidium iodide staining based flow cytometric method (reference value: 91.6 to 92.7%); assay type: functional; details: MCF7, 24 h, read-out: Activity
A549 = assay: Cytotoxicity against human A549 cells after 24 hrs by MTT assay; assay type: functional, cell-based; details: A549, 24 h; in short: as §1
HeLa = assay: Cytotoxicity against human HeLa cells after 24 hrs by MTT assay; assay type: functional, cell-based; in short: as §1

COc1cc([C@@H]2c3cc4c(cc3[C@H](O)[C@H]3COC(=O)[C@H]23)OCO4)cc(OC)c1OC [PODOFILOX]
Activity (MCF7 [1]): 7.87%
IC50 (MCF7 [2]): 7.13 µM
Activity (MCF7 [3]): 11.02%
Activity (MCF7 [4]): 26.78%
Activity (MCF7 [5]): 5.5%
Activity (MCF7 [6]): 10.5%
Activity (MCF7 [7]): 13.4%
Activity (MCF7 [8]): 2.34%
Activity (MCF7 [9]): 47.97%
Activity (MCF7 [10]): 10.1%
Activity (MCF7 [11]): 27.34 - 31.52%
Activity (MCF7 [12]): 62.2%
Activity (MCF7 [13]): 8.17%
Activity (MCF7 [14]): 17.4%
Activity (MCF7 [15]): 45.4 - 47.67%
Activity (MCF7 [16]): 4.65%
viability at 4 µM (MCF7 [17]): 79.4%
Activity (MCF7 [18]): 40.17%
IC50 (HepG2): 5.81 µM
viability at 2 µM (MCF7 [19]): 84.2%
Activity (MCF7 [20]): 1.69%
Activity (MCF7 [21]): 30.34%
Activity (MCF7 [22]): 29.49%
Activity (MCF7 [23]): 20.81 - 27.26%
Activity (MCF7 [24]): 6.65%
Activity (MCF7 [25]): 22.4%
Activity (MCF7 [26]): 29.63%
Activity (MCF7 [27]): 31.73%
Activity (MCF7 [28]): 8.61%
Activity (MCF7 [29]): 19.79%
viability at 12 µM (MCF7 [30]): 62.8%
Activity (MCF7 [31]): 12.4%
Activity (MCF7 [32]): 30.75%
Activity (MCF7 [33]): 37.52%
Activity (MCF7 [34]): 72.04%
IC50 (L02): 3.72 µM
viability at 8 µM (MCF7 [35]): 72.9%
IC50 (A549): 9.34 µM
IC50 (HeLa): 7.45 µM
